This is an account of results in PubChem BioAssay.

The nature of test [1]: reducers of endogenous Her2 protein level, primary screen, SKBR3 breast tumor cells, AlphaScreen, ATP viability (AID 461;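 active = Her2 level under about 52% in both replicate screens, with viability over 70% of control, limit read from the data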;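 as to Her2 level: lower value means less Her2 protein in the cells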;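 as to viability: percent of carrier control wells set as 100% viability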). The conditions noted are these: 18-24 h, measured here: SKBR3 viability, ATP luminescence, at 10 µM.
Test [2] concerns the target Receptor tyrosine-protein kinase erbB-2 (Homo sapiens) (UniProt P04626). The test is described as above. The conditions noted are these: 18-24 h, at 10 µM, stronger effect = lower value.
Test [3] can be described thus: SK-BR-3 cell growth inhibitors, pilot screen, 24 h, human (AID 572;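 active = viability at or below 10% of carrier control in both of two separate runs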;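 also: compound exposure lasted between 18 and 24 h rather than exactly 24 h; 100% = carrier-treated control wells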). To be noted: SK-BR-3 viability, CellTiter-Glo luminescence, at 10 µM, stronger effect = lower value.
Test [4] can be described thus: HUVEC growth inhibition – cell-based, human, primary screen (AID 575;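 active = viability at or below 30% in both replicate assays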;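 also: 100% = median of untreated cell wells with 0.1% DMSO on each plate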). To be noted: HUVEC proliferation, CellTiter-Glo luminescence, 72 h; at 10 µM; stronger effect = lower value. The essentials:
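Test system: primary human umbilical vein endothelial cells. Quantity: 1250 cells/well. Compound: single 10 µM dose, 0.1% DMSO, from 5x medium stock. Timing: 72 h treatment at 37 °C. Detection: ATP-based CellTiter-Glo luminescent read. Benchmarks: vehicle and MePR control wells. Format: 384-well plates coated with collagen.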

A short description of test [5]: growth inhibitors of H69AR lung tumor, primary screen, human, duplicate replicates (AID 580;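 active = viability at or under a set limit in both replicates, limit being median viability minus 3 SD, cut at about 48% in these data, passing the limit was not always enough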;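 also: 100% = mean luminescence of untreated wells and 0% = no signal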). To be noted: H69AR lung tumor cells viability, ATP luminescence, 72 h; at 10 µM; stronger effect = lower value.
The nature of test [6]: reversal of MRP1-mediated doxorubicin resistance, pilot screen, H69AR cells, doxorubicin co-treatment (AID 601;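 active = viability loss from added drug above about 55%, and viability with drug at most 40%, in both replicates, limit read from the data, passing the limit was not always enough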). To be noted: CellTiter-Glo, 72 h, at 10 µM; for differential viability (reversal): stronger effect = higher value.
The nature of test [7]: 384-well plate pilot, post-Golgi transport modulator project, inhibition of yeast transport mutant growth (AID 636; in the data active = inhibition above about 31%). To be noted: absorbance 615 nm, about 18 h, stronger effect = higher value.
Test [8] can be described thus: growth suppression of yeast trafficking mutant, preliminary HTS, modulators of trafficking downstream of Golgi apparatus project, 1536-format plate, OD 615 nm (AID 637). To be noted: yeast transport mutant growth, absorbance 615 nm, 18 h; stronger effect = higher value.
The mark [9] stands for this setting: H69AR cells + 2 uM doxorubicin, measured here: viability with 2 uM doxorubicin, stronger effect = lower value.
Where [10] appears, read: H69AR cells, compound alone cytotoxicity.

Molecules are shown by their SMILES. Active and inactive are the calls of the source. Rule as the data show it, unless noted: active = inhibition above about 30%; inactive = the rest.

Sequence of Receptor tyrosine-protein kinase erbB-2 (Homo sapiens) (P04626 whole entry, looked up): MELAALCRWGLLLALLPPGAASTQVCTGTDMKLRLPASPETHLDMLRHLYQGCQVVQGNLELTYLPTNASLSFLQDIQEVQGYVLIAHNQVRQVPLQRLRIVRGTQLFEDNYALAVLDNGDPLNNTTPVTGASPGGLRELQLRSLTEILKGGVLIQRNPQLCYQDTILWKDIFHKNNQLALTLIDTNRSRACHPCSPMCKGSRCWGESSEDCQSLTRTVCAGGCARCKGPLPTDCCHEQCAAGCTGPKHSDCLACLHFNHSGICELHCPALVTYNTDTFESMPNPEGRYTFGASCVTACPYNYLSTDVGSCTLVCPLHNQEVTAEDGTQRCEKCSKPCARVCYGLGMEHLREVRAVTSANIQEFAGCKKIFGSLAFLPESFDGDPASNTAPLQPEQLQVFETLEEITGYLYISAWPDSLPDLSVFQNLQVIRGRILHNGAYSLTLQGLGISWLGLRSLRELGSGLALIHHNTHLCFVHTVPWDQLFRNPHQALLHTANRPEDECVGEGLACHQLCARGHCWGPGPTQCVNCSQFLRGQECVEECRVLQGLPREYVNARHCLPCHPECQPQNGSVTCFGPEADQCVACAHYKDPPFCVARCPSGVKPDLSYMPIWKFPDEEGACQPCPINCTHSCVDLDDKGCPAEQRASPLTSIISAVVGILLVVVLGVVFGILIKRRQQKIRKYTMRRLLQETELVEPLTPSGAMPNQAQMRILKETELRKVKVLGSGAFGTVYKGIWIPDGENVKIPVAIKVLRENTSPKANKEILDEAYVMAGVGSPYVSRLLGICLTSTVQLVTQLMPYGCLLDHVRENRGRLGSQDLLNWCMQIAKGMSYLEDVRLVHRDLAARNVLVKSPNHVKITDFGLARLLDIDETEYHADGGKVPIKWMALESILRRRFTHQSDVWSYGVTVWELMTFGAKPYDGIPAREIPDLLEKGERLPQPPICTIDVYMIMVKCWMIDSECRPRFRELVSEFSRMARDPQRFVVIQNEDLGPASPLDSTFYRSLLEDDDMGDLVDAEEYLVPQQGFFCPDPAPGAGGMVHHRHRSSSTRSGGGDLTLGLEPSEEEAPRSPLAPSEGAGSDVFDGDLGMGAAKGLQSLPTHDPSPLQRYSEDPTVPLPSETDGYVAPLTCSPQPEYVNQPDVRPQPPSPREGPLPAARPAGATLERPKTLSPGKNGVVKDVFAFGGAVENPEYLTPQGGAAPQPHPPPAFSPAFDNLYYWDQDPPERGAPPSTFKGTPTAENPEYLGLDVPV

For the compound `COC(=O)c1ccccc1NC(=O)Nc1cccs1`, the viability in test [1] was 99.5%; in test [3] it was 99.5% (inactive); in test [4], 84.3% (inactive); in test [5] it was 82.4% (inactive); in test [6] (setting [9]) it was 74.9%; in test [6] (setting [10]), 82.4%. Besides, the Her2 level in test [2] was 90.5% (inactive). The differential viability (reversal) in test [6] (H69AR cells + 2 uM doxorubicin) was 7.46% (inactive). Moreover, the figures for the inhibition in test [7] and in test [8] were -3.73% (inactive) and 0% (inactive), respectively.
In the case of `Fc1ccc(-c2nnc(CN3CCN(c4ncc(C(F)(F)F)cc4Cl)CC3)o2)cc1`, the viability in test [1] is 104%; in test [3] it was 104% (inactive); in test [4] it was 63.4% (inactive); in test [5], 90.5% (inactive); in test [6] (setting [9]), 91.3%; in test [6] (setting [10]) it was 90.5%. The Her2 level in test [2] is 87% (inactive). Further, the differential viability (reversal) in test [6] (H69AR cells + 2 uM doxorubicin) is -0.76% (inactive). Moreover, the inhibition in test [7] was -1.43% (inactive); in test [8], 3.61% (inactive).
`O=C(Nc1nccs1)c1ccc(Cl)c(S(=O)(=O)N2CCCCC2)c1`: the viability is 89% in test [1]; 89% (inactive) in test [3]; 84.3% (inactive) in test [4]; 87.2% (inactive) in test [5]; 96.7% in test [6] (setting [9]); 87.2% in test [6] (setting [10]). Moreover, the Her2 level in test [2] was 65% (inactive). In test [6] (H69AR cells + 2 uM doxorubicin), the differential viability (reversal) is -9.49% (inactive). Also, the inhibition in test [7] is -5.81% (inactive); in test [8], 3.83% (inactive).
As for `COc1ccc(Cc2nc(-c3ccc(Br)cc3)no2)cc1`, the viability in test [1] is 72.5%; in test [3], 72.5% (inactive); in test [4], 92.8% (inactive); in test [5], 98.2% (inactive); in test [6] (setting [9]), 101%; in test [6] (setting [10]), 98.2%. Besides, the Her2 level in test [2] is 106% (inactive). Moreover, the differential viability (reversal) in test [6] (H69AR cells + 2 uM doxorubicin) is -2.99% (inactive). The inhibition in test [7] is -0.13% (inactive); in test [8], -12.3% (inactive).
As for `COc1ccc(N2CCN(C(=O)CSc3ccccc3N)CC2)cc1`, the viability was 85.5% in test [1]; 85.5% (inactive) in test [3]; 88.2% (inactive) in test [4]; 94.9% (inactive) in test [5]; 97.5% in test [6] (setting [9]); 94.9% in test [6] (setting [10]). In addition, the Her2 level in test [2] was 88% (inactive). In addition, the differential viability (reversal) in test [6] (H69AR cells + 2 uM doxorubicin) was -2.63% (inactive). Moreover, the inhibition was 0% (inactive) in test [7] and -0.55% (inactive) in test [8].
With `CC(C)=CCC(C)(C)C1OCCN1C(=O)c1ccccc1` (stereo not given), the viability in test [1] is 84.5%; in test [3], 84.5% (inactive); in test [4], 82.4% (inactive); in test [5], 98% (inactive); in test [6] (setting [9]), 89.3%; in test [6] (setting [10]), 98%. The Her2 level in test [2] was 99% (inactive). Further, the differential viability (reversal) in test [6] (H69AR cells + 2 uM doxorubicin) was 8.65% (inactive). The inhibition in test [7] is -3.77% (inactive); in test [8], 2.3% (inactive).
Turning to `COc1ccc(C(O)Cn2c(=N)n(CCCN(C)C)c3ccccc32)cc1` (stereo not given), the viability was 78.5% in test [1]; 78.5% (inactive) in test [3]; 90.3% (inactive) in test [4]; 97.5% (inactive) in test [5]; 91.1% in test [6] (setting [9]); 97.5% in test [6] (setting [10]). Moreover, the Her2 level in test [2] is 102% (inactive). Besides, the differential viability (reversal) in test [6] (H69AR cells + 2 uM doxorubicin) is 6.39% (inactive). Further, the inhibition was -0.26% (inactive) in test [7] and -6.51% (inactive) in test [8].
Consider `O=C(CSc1nnc(C2COc3ccccc3O2)o1)N1CCCc2ccccc21` (stereo not given), for which the viability in test [1] is 85.5%; in test [3] it was 85.5% (inactive); in test [4] it was 60.9% (inactive); in test [5], 92.3% (inactive); in test [6] (setting [9]), 95.5%; in test [6] (setting [10]), 92.3%. In addition, the Her2 level in test [2] is 78% (inactive). In test [6] (H69AR cells + 2 uM doxorubicin), the differential viability (reversal) was -3.22% (inactive). For the same compound, the inhibition in test [7] was -5.26% (inactive); in test [8] it was -4% (inactive).
Turning to `CN(C)S(=O)(=O)c1ccc(S(=O)(=O)N(Cc2ccco2)Cc2ccccc2Cl)cc1`, the viability is 93% in test [1]; 93% (inactive) in test [3]; 100% (inactive) in test [4]; 95.8% (inactive) in test [5]; 88.2% in test [6] (setting [9]); 95.8% in test [6] (setting [10]). Further, the Her2 level in test [2] is 93% (inactive). The differential viability (reversal) in test [6] (H69AR cells + 2 uM doxorubicin) was 7.62% (inactive). Moreover, the inhibition was -9.18% (inactive) in test [7] and -2.7% (inactive) in test [8].
Take `Cc1sc2nc(SCC(=O)N3CCN(CCO)CC3)n(-c3ccccc3)c(=O)c2c1C`: the viability in test [1] was 118%; in test [3], 118% (inactive); in test [4], 78.3% (inactive); in test [5] it was 88.1% (inactive); in test [6] (setting [9]), 87.2%; in test [6] (setting [10]), 88.1%. Moreover, the Her2 level in test [2] was 99% (inactive). Further, in test [6] (H69AR cells + 2 uM doxorubicin), the differential viability (reversal) was 0.935% (inactive). In addition, the inhibition was 0.65% (inactive) in test [7] and -0.16% (inactive) in test [8].
Consider `Cc1cc(Cl)ccc1NC(=O)CSc1nnc(Cc2cccs2)n1Cc1ccco1`, for which the viability was 77.5% in test [1]; 77.5% (inactive) in test [3]; 68.3% (inactive) in test [4]; 77.2% (inactive) in test [5]; 85.5% in test [6] (setting [9]); 77.2% in test [6] (setting [10]). Besides, the Her2 level in test [2] is 95.5% (inactive). Also, the differential viability (reversal) in test [6] (H69AR cells + 2 uM doxorubicin) was -8.29% (inactive). Besides, the inhibition in test [7] is -3.92% (inactive); in test [8], 1.97% (inactive).
For `Cc1nc(SC2C=CS(=O)(=O)C2)n[nH]1` (stereo not given), the viability in test [1] was 104%; in test [3] it was 104% (inactive); in test [4] it was 99.7% (inactive); in test [5], 86.3% (inactive); in test [6] (setting [9]), 100%; in test [6] (setting [10]), 86.3%. The Her2 level in test [2] is 88% (inactive). Besides, the differential viability (reversal) in test [6] (H69AR cells + 2 uM doxorubicin) is -13.9% (inactive). Besides, the values for the inhibition in test [7] and in test [8] were -7.07% (inactive) and 3.11% (inactive), respectively.
`CC1(C)CC(=O)c2cnc(NC(=O)CSc3nc4ccccc4o3)nc2C1`: the viability was 96% in test [1]; 96% (inactive) in test [3]; 81.4% (inactive) in test [4]; 105% (inactive) in test [5]; 95.7% in test [6] (setting [9]); 105% in test [6] (setting [10]). The Her2 level in test [2] was 98.5% (inactive). The differential viability (reversal) in test [6] (H69AR cells + 2 uM doxorubicin) was 9.52% (inactive). Further, the inhibition in test [7] is -4.46% (inactive); in test [8], 0.83% (inactive).
In the case of `CC(NC(=O)c1ccco1)c1ccc2c(c1)OCCO2` (stereo not given), the viability in test [1] is 116%; in test [3], 116% (inactive); in test [4], 90.7% (inactive); in test [5] it was 96.3% (inactive); in test [6] (setting [9]) it was 87.1%; in test [6] (setting [10]) it was 96.3%. Further, in test [2], the Her2 level is 95.5% (inactive). Also, in test [6] (H69AR cells + 2 uM doxorubicin), the differential viability (reversal) was 9.19% (inactive). In addition, the inhibition in test [7] is -5.73% (inactive); in test [8], -1.43% (inactive).
Turning to `CCOC(=O)c1c(C)n(C)c2ccc(O)c(S(=O)(=O)c3ccccc3)c12`, the viability in test [1] is 91.5%; in test [3], 91.5% (inactive); in test [4], 103% (inactive); in test [5] it was 87.9% (inactive); in test [6] (setting [9]), 88.9%; in test [6] (setting [10]) it was 87.9%. For the same compound, the Her2 level in test [2] is 80.5% (inactive). The differential viability (reversal) in test [6] (H69AR cells + 2 uM doxorubicin) is -1.07% (inactive). Moreover, the inhibition in test [7] is -6.4% (inactive); in test [8] it was -1.31% (inactive).
